In ChEMBL document CHEMBL4689842, “EUbOPEN Chemogenomics Library wave 1” (2021):

Test system: HEK-293T
Experiment: Multiplex assay against HEK293T;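 as to Population Tubulin-Different-Phenotype (%): share of the cells with healthy nuclei that show this phenotype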
Type: toxicity, cell-based
Settings: human
How it was run: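 Values for tubulin, mitochondrial-mass and membrane-permeability phenotypes are per cents of cells with healthy nuclei. These cells were identified by CellPathfinder machine-learning gating of live cells that had been stained at seeding with Hoechst33342, BioTracker Green Microtubule Cytoskeleton Dye, MitoTracker Red and Annexin V Alexa Fluor 680 and imaged on a CQ1 microscope at 37°C and 5% CO2 after compound addition. The gating first set Hoechst high-intensity objects apart from normal cells, then split normal cells into healthy, pyknosed or fragmented nuclei, and pyknosed cells into mitotic or apoptotic.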

[1] = 12 h, 1 µM, compound concentration 1 uM, replicate 1
[2] = 12 h, 1 µM, compound concentration 1 uM, replicate 2
[3] = 12 h, 10 µM, compound concentration 10 uM, replicate 1
[4] = 12 h, 10 µM, compound concentration 10 uM, replicate 2
[5] = 24 h, 1 µM, compound concentration 1 uM, replicate 1
[6] = 24 h, 1 µM, compound concentration 1 uM, replicate 2
[7] = 24 h, 10 µM, compound concentration 10 uM, replicate 1
[8] = 24 h, 10 µM, compound concentration 10 uM, replicate 2
[9] = 48 h, 1 µM, compound concentration 1 uM, replicate 1
[10] = 48 h, 1 µM, compound concentration 1 uM, replicate 2
[11] = 48 h, 10 µM, compound concentration 10 uM, replicate 1
[12] = 48 h, 10 µM, compound concentration 10 uM, replicate 2

## CC(C)(C)NC[C@H](O)COc1nsnc1N1CCOCC1 [TIMOLOL]
[1]
  Population Apoptotic (%): 47%
  Population Fragmented Nuclei (%): 10%
  Population Healthy Nuclei (%): 39%
  Population Hoechst High Intensity Objects (%): 14%
  Population Membrane Permeable-Phenotype (%): 4%
  Population Mitochondria Different-Phenotype (%): 77%
  Population Mitotic Cells (%): 52%
  Population Normal (%): 85%
  Population Pyknosed Nuclei (%): 50%
  Population Tubulin-Different-Phenotype (%): 36%
  Total Cell Count: 281
[2]
  Population Apoptotic (%): 12%
  Population Fragmented Nuclei (%): 5%
  Population Healthy Nuclei (%): 48%
  Population Hoechst High Intensity Objects (%): 3%
  Population Membrane Permeable-Phenotype (%): 8%
  Population Mitochondria Different-Phenotype (%): 19%
  Population Mitotic Cells (%): 87%
  Population Normal (%): 96%
  Population Pyknosed Nuclei (%): 45%
  Population Tubulin-Different-Phenotype (%): 22%
  Total Cell Count: 280
[3]
  Population Apoptotic (%): 55%
  Population Fragmented Nuclei (%): 9%
  Population Healthy Nuclei (%): 40%
  Population Hoechst High Intensity Objects (%): 13%
  Population Membrane Permeable-Phenotype (%): 2%
  Population Mitochondria Different-Phenotype (%): 87%
  Population Mitotic Cells (%): 44%
  Population Normal (%): 86%
  Population Pyknosed Nuclei (%): 49%
  Population Tubulin-Different-Phenotype (%): 53%
  Total Cell Count: 293
[4]
  Population Apoptotic (%): 8%
  Population Fragmented Nuclei (%): 3%
  Population Healthy Nuclei (%): 50%
  Population Hoechst High Intensity Objects (%): 3%
  Population Membrane Permeable-Phenotype (%): 4%
  Population Mitochondria Different-Phenotype (%): 23%
  Population Mitotic Cells (%): 91%
  Population Normal (%): 96%
  Population Pyknosed Nuclei (%): 46%
  Population Tubulin-Different-Phenotype (%): 17%
  Total Cell Count: 261
[5]
  Population Apoptotic (%): 49%
  Population Fragmented Nuclei (%): 8%
  Population Healthy Nuclei (%): 43%
  Population Hoechst High Intensity Objects (%): 12%
  Population Membrane Permeable-Phenotype (%): 1%
  Population Mitochondria Different-Phenotype (%): 58%
  Population Mitotic Cells (%): 50%
  Population Normal (%): 87%
  Population Pyknosed Nuclei (%): 47%
  Population Tubulin-Different-Phenotype (%): 41%
  Total Cell Count: 293
[6]
  Population Apoptotic (%): 8%
  Population Fragmented Nuclei (%): 7%
  Population Healthy Nuclei (%): 67%
  Population Hoechst High Intensity Objects (%): 1%
  Population Membrane Permeable-Phenotype (%): 11%
  Population Mitochondria Different-Phenotype (%): 12%
  Population Mitotic Cells (%): 91%
  Population Normal (%): 98%
  Population Pyknosed Nuclei (%): 24%
  Population Tubulin-Different-Phenotype (%): 30%
  Total Cell Count: 363
[7]
  Population Apoptotic (%): 44%
  Population Fragmented Nuclei (%): 6%
  Population Healthy Nuclei (%): 57%
  Population Hoechst High Intensity Objects (%): 12%
  Population Membrane Permeable-Phenotype (%): 2%
  Population Mitochondria Different-Phenotype (%): 70%
  Population Mitotic Cells (%): 55%
  Population Normal (%): 87%
  Population Pyknosed Nuclei (%): 35%
  Population Tubulin-Different-Phenotype (%): 40%
  Total Cell Count: 360
[8]
  Population Apoptotic (%): 8%
  Population Fragmented Nuclei (%): 3%
  Population Healthy Nuclei (%): 71%
  Population Hoechst High Intensity Objects (%): 3%
  Population Membrane Permeable-Phenotype (%): 4%
  Population Mitochondria Different-Phenotype (%): 17%
  Population Mitotic Cells (%): 91%
  Population Normal (%): 96%
  Population Pyknosed Nuclei (%): 24%
  Population Tubulin-Different-Phenotype (%): 18%
  Total Cell Count: 355
[9]
  Population Apoptotic (%): 52%
  Population Fragmented Nuclei (%): 18%
  Population Healthy Nuclei (%): 46%
  Population Hoechst High Intensity Objects (%): 10%
  Population Membrane Permeable-Phenotype (%): 6%
  Population Mitochondria Different-Phenotype (%): 23%
  Population Mitotic Cells (%): 47%
  Population Normal (%): 89%
  Population Pyknosed Nuclei (%): 34%
  Population Tubulin-Different-Phenotype (%): 33%
  Total Cell Count: 373
[10]
  Population Apoptotic (%): 16%
  Population Fragmented Nuclei (%): 5%
  Population Healthy Nuclei (%): 82%
  Population Hoechst High Intensity Objects (%): 2%
  Population Mitochondria Different-Phenotype (%): 3%
  Population Mitotic Cells (%): 83%
  Population Normal (%): 97%
  Population Pyknosed Nuclei (%): 12%
  Population Tubulin-Different-Phenotype (%): 25%
  Total Cell Count: 733
[11]
  Population Apoptotic (%): 42%
  Population Fragmented Nuclei (%): 12%
  Population Healthy Nuclei (%): 65%
  Population Hoechst High Intensity Objects (%): 5%
  Population Membrane Permeable-Phenotype (%): 0%
  Population Mitochondria Different-Phenotype (%): 23%
  Population Mitotic Cells (%): 57%
  Population Normal (%): 94%
  Population Pyknosed Nuclei (%): 22%
  Population Tubulin-Different-Phenotype (%): 20%
  Total Cell Count: 545
[12]
  Population Apoptotic (%): 6%
  Population Fragmented Nuclei (%): 7%
  Population Healthy Nuclei (%): 85%
  Population Hoechst High Intensity Objects (%): 2%
  Population Membrane Permeable-Phenotype (%): 2%
  Population Mitochondria Different-Phenotype (%): 4%
  Population Mitotic Cells (%): 93%
  Population Normal (%): 97%
  Population Pyknosed Nuclei (%): 7%
  Population Tubulin-Different-Phenotype (%): 17%
  Total Cell Count: 660
